Reference: ChEMBL document CHEMBL4261631, “Synthetic thiosemicarbazones as a new class of Mycobacterium tuberculosis protein tyrosine phosphatase A inhibitors” (Bioorg Med Chem, 2018)

Tests used:
[1] = molecular target: T1, Low molecular weight protein-tyrosine phosphatase A (Mycobacterium tuberculosis, UniProt P9WIA1); test: Inhibition of recombinant Mycobacterium tuberculosis PtpA using p-nitrophenyl phosphate as substrate preincubated for 10 mins followed by substrate addition and measured every minute for 10 mins by UV-VIS spectrophotometric analysis
T1 sequence (P9WIA1 whole entry): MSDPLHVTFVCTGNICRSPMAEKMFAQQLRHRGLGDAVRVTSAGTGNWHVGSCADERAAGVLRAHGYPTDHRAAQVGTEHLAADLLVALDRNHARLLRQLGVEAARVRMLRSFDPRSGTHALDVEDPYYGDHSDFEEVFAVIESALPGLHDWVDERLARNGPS
Procedure, shortened: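 Recombinant Mtb PtpA at 50 nM in 20 mM imidazole pH 7.0, premixed with inhibitor (0.5–50 µM, DMSO ≤4% v/v) 10 min at 37 °C. Started with 10 mM pNPP. A410 read each min for 10 min at 37 °C. Residual activity from 7 min minus 2 min absorbance versus no-inhibitor wells. IC50 by linear regression of % inhibition versus concentration. Triplicate, mean ± SD of three experiments.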

[2] = molecular target: T2, Phosphotyrosine protein phosphatase (Mycobacterium tuberculosis, UniProt A0A045ISB3); test: Inhibition of recombinant Mycobacterium tuberculosis PtpB using p-nitrophenyl phosphate as substrate preincubated for 10 mins followed by substrate addition and measured every minute for 10 mins by UV-VIS spectrophotometric analysis
T2 sequence (A0A045ISB3 whole entry): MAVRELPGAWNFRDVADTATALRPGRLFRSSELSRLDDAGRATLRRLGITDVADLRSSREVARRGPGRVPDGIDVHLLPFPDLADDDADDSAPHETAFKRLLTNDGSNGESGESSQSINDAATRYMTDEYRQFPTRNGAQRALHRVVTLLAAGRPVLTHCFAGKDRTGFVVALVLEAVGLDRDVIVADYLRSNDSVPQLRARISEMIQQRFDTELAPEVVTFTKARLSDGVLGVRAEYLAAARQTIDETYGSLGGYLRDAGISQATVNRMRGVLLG
Procedure, shortened: (§1)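 Recombinant PTP at PtpB 50 nM, LYP 169 nM, PTP-PEST 205 nM or PTP1B 38 nM, in 20 mM imidazole pH 7.0. Inhibitor (0.5–50 µM, DMSO ≤4% v/v) premixed with enzyme 10 min at 37 °C. Started with 10 mM pNPP. A410 each min for 10 min. Activity from 7 min minus 2 min. IC50 by linear regression. Triplicate.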

[3] = molecular target: T3, Tyrosine-protein phosphatase non-receptor type 1 (Homo sapiens, UniProt P18031); test: Inhibition of recombinant human Ptp1B using p-nitrophenyl phosphate as substrate preincubated for 10 mins followed by substrate addition and measured every minute for 10 mins by UV-VIS spectrophotometric analysis; procedure, shortened: as §1
T3 sequence (P18031 whole entry): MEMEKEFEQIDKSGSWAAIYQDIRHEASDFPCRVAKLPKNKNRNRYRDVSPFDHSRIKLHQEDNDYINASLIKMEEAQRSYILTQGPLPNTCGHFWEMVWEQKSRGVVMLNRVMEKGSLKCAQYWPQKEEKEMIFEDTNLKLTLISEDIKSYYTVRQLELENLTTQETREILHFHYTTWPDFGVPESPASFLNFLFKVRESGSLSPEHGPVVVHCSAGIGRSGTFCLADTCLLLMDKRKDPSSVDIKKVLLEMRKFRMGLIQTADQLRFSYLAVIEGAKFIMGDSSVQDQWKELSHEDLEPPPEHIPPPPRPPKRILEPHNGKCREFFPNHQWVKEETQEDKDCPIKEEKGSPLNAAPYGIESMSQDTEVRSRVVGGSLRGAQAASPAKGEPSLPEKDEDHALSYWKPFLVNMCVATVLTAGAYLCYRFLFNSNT

[4] = molecular target: Tyrosine-protein phosphatase YopH (Yersinia enterocolitica, UniProt P15273); test: Inhibition of recombinant Yersinia enterocolitica YopH using p-nitrophenyl phosphate as substrate preincubated for 10 mins followed by substrate addition and measured every minute for 10 mins by UV-VIS spectrophotometric analysis
Chain of Tyrosine-protein phosphatase YopH (P15273 whole entry): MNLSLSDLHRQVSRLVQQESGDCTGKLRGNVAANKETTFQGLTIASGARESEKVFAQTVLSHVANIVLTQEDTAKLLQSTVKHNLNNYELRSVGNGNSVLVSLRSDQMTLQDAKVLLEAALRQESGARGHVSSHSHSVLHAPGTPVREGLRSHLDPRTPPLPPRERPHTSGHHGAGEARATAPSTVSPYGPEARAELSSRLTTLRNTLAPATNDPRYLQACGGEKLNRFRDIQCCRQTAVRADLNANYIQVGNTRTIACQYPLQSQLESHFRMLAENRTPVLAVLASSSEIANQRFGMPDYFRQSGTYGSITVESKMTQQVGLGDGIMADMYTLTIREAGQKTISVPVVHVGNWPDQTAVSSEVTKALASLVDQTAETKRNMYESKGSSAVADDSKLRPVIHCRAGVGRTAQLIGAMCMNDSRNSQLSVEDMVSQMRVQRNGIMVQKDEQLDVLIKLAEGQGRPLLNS

[5] = molecular target: T4, Tyrosine-protein phosphatase non-receptor type 12 (Homo sapiens, UniProt Q05209); test: Inhibition of recombinant human PTP-PEST using p-nitrophenyl phosphate as substrate preincubated for 10 mins followed by substrate addition and measured every minute for 10 mins by UV-VIS spectrophotometric analysis; procedure, shortened: as §1
T4 sequence (Q05209 whole entry): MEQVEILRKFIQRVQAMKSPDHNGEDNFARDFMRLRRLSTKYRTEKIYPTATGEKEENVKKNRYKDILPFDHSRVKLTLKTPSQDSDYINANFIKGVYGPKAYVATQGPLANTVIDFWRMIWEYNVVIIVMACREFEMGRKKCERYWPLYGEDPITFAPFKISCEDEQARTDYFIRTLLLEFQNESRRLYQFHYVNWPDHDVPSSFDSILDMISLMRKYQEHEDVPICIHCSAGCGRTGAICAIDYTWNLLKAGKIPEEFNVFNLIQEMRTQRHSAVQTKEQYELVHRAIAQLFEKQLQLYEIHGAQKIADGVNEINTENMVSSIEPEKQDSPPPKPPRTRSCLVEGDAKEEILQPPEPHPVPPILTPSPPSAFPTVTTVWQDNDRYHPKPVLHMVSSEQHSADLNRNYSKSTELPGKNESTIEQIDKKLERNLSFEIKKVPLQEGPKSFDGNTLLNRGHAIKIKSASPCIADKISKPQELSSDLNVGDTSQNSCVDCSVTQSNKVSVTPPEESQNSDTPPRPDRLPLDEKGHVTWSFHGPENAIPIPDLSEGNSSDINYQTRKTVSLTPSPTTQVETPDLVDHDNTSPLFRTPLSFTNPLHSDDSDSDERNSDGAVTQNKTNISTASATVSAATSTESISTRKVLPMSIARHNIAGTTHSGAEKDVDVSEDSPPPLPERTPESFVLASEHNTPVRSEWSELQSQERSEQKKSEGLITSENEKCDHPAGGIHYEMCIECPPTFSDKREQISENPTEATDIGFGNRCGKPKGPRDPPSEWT

[6] = test system: Mycobacterium tuberculosis; test: Selectivity index, ratio of IC50 for recombinant Mycobacterium tuberculosis PtpB to IC50 for recombinant Mycobacterium tuberculosis PtpA
Procedure, shortened: (§2)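 Selectivity index calculated as IC50 for PtpB, LYP, PTP-PEST or PTP1B divided by IC50 for PtpA. Both IC50 values come from pNPP hydrolysis at 37 °C with 10 min enzyme–inhibitor premix and A410 readout, using 0.5–50 µM inhibitor.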

[7] = Selectivity index, ratio of IC50 for recombinant human Ptp1B to IC50 for recombinant Mycobacterium tuberculosis PtpA; procedure, shortened: as §2
[8] = Selectivity index, ratio of IC50 for recombinant human LYP to IC50 for recombinant Mycobacterium tuberculosis PtpA; procedure, shortened: as §2

SMILES	IC50 [1]	IC50 [2]	IC50 [3]	IC50 [4]	IC50 [5]	Ratio IC50 [6]	Ratio IC50 [7]	Ratio IC50 [8]
S=C(N/N=C/c1ccc(-c2ccccc2)cc1)Nc1cccc2ccccc12	7.4 µM	17.6 µM	> 50 µM	6.5 µM	> 50 µM	2.4	> 6.8	> 6.8
Cc1ccc(NC(=S)N/N=C/c2ccc(-c3cc(C(F)(F)F)ccc3Cl)o2)cc1	9.1 µM	30.3 µM	38.2 µM	6.9 µM	> 50 µM	3.3	4.2	> 5.5
FC(F)(F)c1ccc(Cl)c(-c2ccc(/C=N/NC(=S)Nc3cccc4ccccc34)o2)c1	2.9 µM	6.2 µM	9.4 µM	2.6 µM	15.7 µM	2.1	3.2	> 10.3
O=[N+]([O-])c1ccc(/C=N/NC(=S)Nc2cccc3ccccc23)cc1	9.5 µM	18.4 µM	17 µM	7.1 µM	> 50 µM	1.9	1.8	> 5.3
